Laboratory results as given in ChEMBL document CHEMBL5661979, “Pharmacological inhibition of BMK1 suppresses tumor growth through promyelocytic leukemia protein” (Cancer Cell, 2010).

How the values were obtained:
[1] = Inhibition of SRPK1/2 in human HeLa cells lysate at 10 uM pre incubated for 15 mins followed by ADP acyl phosphate probe addition and measured after 10 mins by LC-MS/MS analysis relative to control; settings: 25 min, condition cancer
[2] = target: PKC alpha and beta-2 (Homo sapiens, UniProt P17252+P05771); experiment: Inhibition of PKCalpha/beta in human HeLa cells lysate pre incubated for 15 mins followed by ATP acyl phosphate probe addition and measured after 10 mins by LC-MS/MS analysis; format: subcellular
[3] = target: T1, Ribosomal protein S6 kinase alpha-1 (Homo sapiens, UniProt Q15418); experiment: Inhibition of RSK1 domain 2 in human HeLa cells lysate at 2 uM pre incubated for 15 mins followed by ATP acyl phosphate probe addition and measured after 10 mins by LC-MS/MS analysis relative to control; format: subcellular; settings: time 25.0 min
T1 sequence (Q15418 whole entry, the tested form may be a part, canonical isoform): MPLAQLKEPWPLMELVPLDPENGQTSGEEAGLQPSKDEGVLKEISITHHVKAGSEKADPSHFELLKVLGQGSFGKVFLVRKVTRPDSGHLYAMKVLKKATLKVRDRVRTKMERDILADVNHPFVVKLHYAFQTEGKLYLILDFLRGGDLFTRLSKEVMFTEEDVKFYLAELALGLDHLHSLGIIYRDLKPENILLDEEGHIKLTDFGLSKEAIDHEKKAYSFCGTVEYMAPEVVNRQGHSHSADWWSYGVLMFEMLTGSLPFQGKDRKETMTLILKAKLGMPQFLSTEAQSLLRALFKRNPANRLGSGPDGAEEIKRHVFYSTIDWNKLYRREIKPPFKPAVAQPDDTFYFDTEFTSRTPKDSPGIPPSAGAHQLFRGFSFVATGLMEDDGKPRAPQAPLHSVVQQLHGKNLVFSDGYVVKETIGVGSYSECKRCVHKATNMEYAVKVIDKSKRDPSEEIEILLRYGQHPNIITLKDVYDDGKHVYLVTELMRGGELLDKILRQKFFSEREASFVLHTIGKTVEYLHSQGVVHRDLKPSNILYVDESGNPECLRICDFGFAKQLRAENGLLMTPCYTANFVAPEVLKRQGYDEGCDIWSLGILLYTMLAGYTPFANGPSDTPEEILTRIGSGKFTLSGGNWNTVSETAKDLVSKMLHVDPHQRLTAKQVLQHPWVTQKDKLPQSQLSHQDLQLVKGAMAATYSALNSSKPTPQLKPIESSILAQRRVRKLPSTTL

[4] = target: T2, Phosphorylase b kinase gamma catalytic chain, liver/testis isoform (Homo sapiens) (UniProt P15735); experiment: Inhibition of PHKG2 in human HeLa cells lysate at 2 uM pre incubated for 15 mins followed by ADP acyl phosphate probe addition and measured after 10 mins by LC-MS/MS analysis relative to control; format: subcellular; settings: time 25.0 min
T2 sequence (whole entry): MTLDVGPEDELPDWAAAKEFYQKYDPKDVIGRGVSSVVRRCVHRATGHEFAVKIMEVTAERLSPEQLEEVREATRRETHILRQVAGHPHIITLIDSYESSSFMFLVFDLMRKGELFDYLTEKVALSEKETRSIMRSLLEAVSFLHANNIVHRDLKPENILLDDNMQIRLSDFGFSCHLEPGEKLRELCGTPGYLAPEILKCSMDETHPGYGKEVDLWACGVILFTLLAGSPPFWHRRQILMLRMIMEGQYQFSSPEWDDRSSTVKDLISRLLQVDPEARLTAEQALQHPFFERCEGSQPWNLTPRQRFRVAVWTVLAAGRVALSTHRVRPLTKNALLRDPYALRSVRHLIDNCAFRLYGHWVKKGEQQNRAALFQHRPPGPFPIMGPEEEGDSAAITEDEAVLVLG

[5] = target: AMPK alpha1/alpha2 (Homo sapiens, UniProt P54646+Q13131); experiment: Inhibition of AMPKalpha1/2 in human HeLa cells lysate at 2 uM pre incubated for 15 mins followed by ATP acyl phosphate probe addition and measured after 10 mins by LC-MS/MS analysis relative to control; format: subcellular; settings: time 25.0 min
AMPK alpha1/alpha2, sequence (P54646 whole entry, looked up, the tested form may be a part): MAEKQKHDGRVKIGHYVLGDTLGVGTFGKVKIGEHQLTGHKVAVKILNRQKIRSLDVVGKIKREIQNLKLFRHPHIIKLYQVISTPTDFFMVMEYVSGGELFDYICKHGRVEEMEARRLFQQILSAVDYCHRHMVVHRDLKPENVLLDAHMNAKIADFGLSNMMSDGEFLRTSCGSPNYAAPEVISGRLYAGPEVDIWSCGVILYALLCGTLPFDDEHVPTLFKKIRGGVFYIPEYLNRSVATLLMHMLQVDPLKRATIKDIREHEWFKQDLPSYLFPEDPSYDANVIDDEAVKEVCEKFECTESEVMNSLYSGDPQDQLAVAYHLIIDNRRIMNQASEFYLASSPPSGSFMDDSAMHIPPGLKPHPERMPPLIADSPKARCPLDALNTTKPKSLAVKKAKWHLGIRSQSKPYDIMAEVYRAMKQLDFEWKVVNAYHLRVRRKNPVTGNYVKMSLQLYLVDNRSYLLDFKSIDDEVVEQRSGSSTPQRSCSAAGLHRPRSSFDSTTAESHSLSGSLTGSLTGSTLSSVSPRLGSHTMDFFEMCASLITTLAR
AMPK alpha1/alpha2, sequence (Q13131 whole entry, looked up, the tested form may be a part): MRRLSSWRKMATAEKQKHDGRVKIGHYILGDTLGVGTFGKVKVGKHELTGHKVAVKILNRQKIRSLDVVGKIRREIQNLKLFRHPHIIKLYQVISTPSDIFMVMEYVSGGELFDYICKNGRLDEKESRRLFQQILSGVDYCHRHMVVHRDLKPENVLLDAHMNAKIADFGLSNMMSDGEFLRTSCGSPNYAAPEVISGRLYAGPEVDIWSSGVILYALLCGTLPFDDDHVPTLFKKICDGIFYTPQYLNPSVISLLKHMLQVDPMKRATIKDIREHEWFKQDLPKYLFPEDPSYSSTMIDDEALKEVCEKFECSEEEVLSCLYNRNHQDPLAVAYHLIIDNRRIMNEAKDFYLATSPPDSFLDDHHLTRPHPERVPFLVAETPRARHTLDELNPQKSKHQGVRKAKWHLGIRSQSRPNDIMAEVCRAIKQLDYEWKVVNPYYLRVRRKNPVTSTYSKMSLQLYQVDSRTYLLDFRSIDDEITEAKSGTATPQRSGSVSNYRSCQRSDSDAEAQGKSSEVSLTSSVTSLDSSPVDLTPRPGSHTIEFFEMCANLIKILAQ
How it was run: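 HeLa cell lysates (5 mg/mL total protein) were preincubated with inhibitor at 0, 0.8, 2, 10 or 50 μM for 15 min. ATP or ADP acylphosphate probe was then added (5 μM final) for 10 min, and reactions were stopped with urea. Up to four fragment ions per kinase probe-peptide were quantified by targeted MS. % inhibition was taken relative to untreated lysate. Run in duplicate.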

[6] = Inhibition of PKD1/2 in human HeLa cells lysate pre incubated for 15 mins followed by ATP acyl phosphate probe addition and measured after 10 mins by LC-MS/MS analysis; format: subcellular
[7] = target: Glycogen synthase kinase-3 beta (Homo sapiens, UniProt P49841); experiment: Inhibition of GSK3B isoform 2 in human HeLa cells lysate pre incubated for 15 mins followed by ATP acyl phosphate probe addition and measured after 10 mins by LC-MS/MS analysis; format: subcellular
Glycogen synthase kinase-3 beta, sequence (P49841 whole entry, canonical isoform): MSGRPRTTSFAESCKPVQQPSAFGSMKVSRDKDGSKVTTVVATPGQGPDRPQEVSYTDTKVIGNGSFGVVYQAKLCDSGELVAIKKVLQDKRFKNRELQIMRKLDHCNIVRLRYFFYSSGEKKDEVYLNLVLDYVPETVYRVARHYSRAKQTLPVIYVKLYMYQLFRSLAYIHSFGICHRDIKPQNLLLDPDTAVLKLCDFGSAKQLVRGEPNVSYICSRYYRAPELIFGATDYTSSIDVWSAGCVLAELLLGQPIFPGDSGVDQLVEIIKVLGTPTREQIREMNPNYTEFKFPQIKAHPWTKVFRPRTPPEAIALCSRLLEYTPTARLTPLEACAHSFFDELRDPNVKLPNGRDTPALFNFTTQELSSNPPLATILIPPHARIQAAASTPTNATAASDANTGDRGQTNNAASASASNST

[8] = Inhibition of KHS1/2 in human HeLa cells lysate at 2 uM pre incubated for 15 mins followed by ATP acyl phosphate probe addition and measured after 10 mins by LC-MS/MS analysis relative to control; settings: 25 min, condition cancer
[9] = target: STE20-like serine/threonine-protein kinase (Homo sapiens, UniProt Q9H2G2); experiment: Inhibition of SLK in human HeLa cells lysate at 50 uM pre incubated for 15 mins followed by ATP acyl phosphate probe addition and measured after 10 mins by LC-MS/MS analysis relative to control; format: subcellular; settings: time 25.0 min
STE20-like serine/threonine-protein kinase, sequence (Q9H2G2 whole entry, looked up, the tested form may be a part): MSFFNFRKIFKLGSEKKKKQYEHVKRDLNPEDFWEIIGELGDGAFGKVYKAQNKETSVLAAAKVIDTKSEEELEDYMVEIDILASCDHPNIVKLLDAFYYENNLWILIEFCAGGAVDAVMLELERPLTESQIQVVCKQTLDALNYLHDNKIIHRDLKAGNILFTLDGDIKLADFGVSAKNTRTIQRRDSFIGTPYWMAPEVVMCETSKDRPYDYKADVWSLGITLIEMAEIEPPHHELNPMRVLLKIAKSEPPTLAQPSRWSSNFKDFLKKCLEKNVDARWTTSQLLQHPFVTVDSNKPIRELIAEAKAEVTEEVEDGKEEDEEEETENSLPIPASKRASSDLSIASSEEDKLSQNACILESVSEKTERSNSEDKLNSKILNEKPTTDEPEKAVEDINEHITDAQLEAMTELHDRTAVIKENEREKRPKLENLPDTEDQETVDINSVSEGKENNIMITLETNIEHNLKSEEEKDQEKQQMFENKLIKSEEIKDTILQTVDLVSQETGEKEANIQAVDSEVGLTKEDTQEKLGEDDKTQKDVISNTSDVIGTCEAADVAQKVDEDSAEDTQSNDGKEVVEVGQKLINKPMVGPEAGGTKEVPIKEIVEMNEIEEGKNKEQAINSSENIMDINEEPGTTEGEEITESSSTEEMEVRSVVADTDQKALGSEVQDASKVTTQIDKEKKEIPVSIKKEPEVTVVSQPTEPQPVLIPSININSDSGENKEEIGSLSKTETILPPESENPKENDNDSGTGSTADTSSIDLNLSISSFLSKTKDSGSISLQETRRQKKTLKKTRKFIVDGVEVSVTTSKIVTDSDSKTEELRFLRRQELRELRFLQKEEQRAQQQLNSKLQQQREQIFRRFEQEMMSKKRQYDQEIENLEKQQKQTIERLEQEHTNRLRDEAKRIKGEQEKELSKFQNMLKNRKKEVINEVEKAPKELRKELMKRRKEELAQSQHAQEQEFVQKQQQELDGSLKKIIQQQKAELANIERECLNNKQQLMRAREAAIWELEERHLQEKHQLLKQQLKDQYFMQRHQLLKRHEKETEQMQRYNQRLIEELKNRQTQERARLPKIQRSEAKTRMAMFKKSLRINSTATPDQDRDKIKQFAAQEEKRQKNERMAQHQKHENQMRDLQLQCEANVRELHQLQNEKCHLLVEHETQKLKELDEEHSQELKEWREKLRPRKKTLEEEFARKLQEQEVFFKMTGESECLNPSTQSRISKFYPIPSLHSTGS

[10] = target: T1, Ribosomal protein S6 kinase alpha-1; experiment: Inhibition of RSK1 domain 2 K2 site in human HeLa cells lysate at 50 uM pre incubated for 15 mins followed by ADP acyl phosphate probe addition and measured after 10 mins by LC-MS/MS analysis relative to control; format: subcellular; settings: time 25.0 min
[11] = Inhibition of MST4/YSK1 in human HeLa cells lysate pre incubated for 15 mins followed by ATP acyl phosphate probe addition and measured after 10 mins by LC-MS/MS analysis; format: subcellular
[12] = target: Calcium/calmodulin-dependent protein kinase type II subunit gamma (Homo sapiens, UniProt Q13555); experiment: Inhibition of CAMK2g in human HeLa cells lysate pre incubated for 15 mins followed by ADP acyl phosphate probe addition and measured after 10 mins by LC-MS/MS analysis; format: subcellular
Calcium/calmodulin-dependent protein kinase type II subunit gamma, sequence (Q13555 whole entry, the tested form may be a part): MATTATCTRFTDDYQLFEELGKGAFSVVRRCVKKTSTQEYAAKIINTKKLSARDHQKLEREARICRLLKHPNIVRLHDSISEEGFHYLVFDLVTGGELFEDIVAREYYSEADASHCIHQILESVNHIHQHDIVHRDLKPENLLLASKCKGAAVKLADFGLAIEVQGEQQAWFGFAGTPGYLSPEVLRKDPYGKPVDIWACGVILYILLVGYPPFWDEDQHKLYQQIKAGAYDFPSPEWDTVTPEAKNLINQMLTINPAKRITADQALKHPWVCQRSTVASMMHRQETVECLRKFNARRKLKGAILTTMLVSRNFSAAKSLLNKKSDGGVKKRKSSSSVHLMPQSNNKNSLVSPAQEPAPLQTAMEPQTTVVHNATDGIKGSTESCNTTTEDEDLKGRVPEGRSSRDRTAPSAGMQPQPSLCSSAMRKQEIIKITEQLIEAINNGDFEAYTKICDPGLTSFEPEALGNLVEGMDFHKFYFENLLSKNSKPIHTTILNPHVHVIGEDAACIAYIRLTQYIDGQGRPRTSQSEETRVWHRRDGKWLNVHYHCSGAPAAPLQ
How it was run: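 KiNativ-type profiling in HeLa lysate (5 mg/mL total protein). Lysate preincubated 15 min with inhibitor at 50, 10, 2, 0.8 or 0 μM, then ATP or ADP acylphosphate probe added (5 μM final) for 10 min. Reaction stopped with urea and analysed by targeted MS, using up to four fragment ions per kinase peptide-probe conjugate. % inhibition calculated against untreated lysate. Duplicate reactions.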

[13] = target: Serine/threonine-protein kinase/endoribonuclease IRE1 (Homo sapiens, UniProt O75460); experiment: Inhibition of IRE1 in human HeLa cells lysate at 50 uM pre incubated for 15 mins followed by ADP acyl phosphate probe addition and measured after 10 mins by LC-MS/MS analysis relative to control; format: subcellular; settings: time 25.0 min
[14] = Inhibition of MST4/YSK1 in human HeLa cells lysate at 50 uM pre incubated for 15 mins followed by ATP acyl phosphate probe addition and measured after 10 mins by LC-MS/MS analysis relative to control; settings: 25 min, condition cancer
[15] = target: Phosphatidylinositol 5-phosphate 4-kinase type-2 beta (Homo sapiens) (UniProt P78356); experiment: Inhibition of PIP5K2B in human HeLa cells lysate at 50 uM pre incubated for 15 mins followed by ATP acyl phosphate probe addition and measured after 10 mins by LC-MS/MS analysis relative to control; format: subcellular; settings: time 25.0 min
Phosphatidylinositol 5-phosphate 4-kinase type-2 beta (Homo sapiens), sequence (P78356 whole entry): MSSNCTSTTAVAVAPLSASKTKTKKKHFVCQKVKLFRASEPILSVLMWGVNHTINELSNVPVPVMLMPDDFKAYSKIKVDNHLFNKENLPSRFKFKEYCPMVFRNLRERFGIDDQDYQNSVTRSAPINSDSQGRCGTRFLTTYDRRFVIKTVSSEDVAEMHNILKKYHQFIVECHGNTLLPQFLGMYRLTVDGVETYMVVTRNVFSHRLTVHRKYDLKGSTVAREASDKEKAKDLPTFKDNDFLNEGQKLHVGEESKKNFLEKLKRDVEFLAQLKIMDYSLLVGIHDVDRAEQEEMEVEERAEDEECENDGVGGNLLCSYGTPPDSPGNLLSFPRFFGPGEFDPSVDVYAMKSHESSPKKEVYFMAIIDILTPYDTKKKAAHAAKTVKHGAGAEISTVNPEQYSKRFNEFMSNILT

[16] = target: Calcium/calmodulin-dependent protein kinase type II subunit delta (Homo sapiens, UniProt Q13557); experiment: Inhibition of CamK2d in human HeLa cells lysate at 2 uM pre incubated for 15 mins followed by ADP acyl phosphate probe addition and measured after 10 mins by LC-MS/MS analysis relative to control; format: subcellular; settings: time 25.0 min
Calcium/calmodulin-dependent protein kinase type II subunit delta, sequence (Q13557 whole entry): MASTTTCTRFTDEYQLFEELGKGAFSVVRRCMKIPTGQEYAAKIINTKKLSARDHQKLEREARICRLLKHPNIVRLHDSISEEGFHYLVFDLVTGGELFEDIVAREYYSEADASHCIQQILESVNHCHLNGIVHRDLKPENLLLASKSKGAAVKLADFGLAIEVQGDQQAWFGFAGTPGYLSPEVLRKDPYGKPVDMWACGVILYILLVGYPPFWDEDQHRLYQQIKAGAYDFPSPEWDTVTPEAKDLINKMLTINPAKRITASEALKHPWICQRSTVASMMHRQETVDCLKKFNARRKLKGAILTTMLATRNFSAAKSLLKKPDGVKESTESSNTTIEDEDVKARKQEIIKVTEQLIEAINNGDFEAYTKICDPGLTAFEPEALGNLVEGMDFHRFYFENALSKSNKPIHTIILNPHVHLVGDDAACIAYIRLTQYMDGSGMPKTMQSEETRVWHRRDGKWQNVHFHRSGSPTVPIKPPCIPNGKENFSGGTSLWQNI

With `CCOc1cc(N2CCC(O)CC2)ccc1Nc1ncc2c(n1)N(C)c1ccccc1C(=O)N2C` the inhibition at 10 µM [1] was -8.1%, the IC50 [2] was > 50 µM and the inhibition [3] was 13.6%. The inhibition [4] was 3.4%, the inhibition [5] was -0.7% and the IC50 [6] was > 50 µM. The IC50 [7] was > 50 µM, the inhibition at 2 µM [8] was -8.6% and the inhibition [9] was 5.7%. For the same molecule, the inhibition [10] was 65.6%, the IC50 [11] was > 50 µM and the IC50 [12] was > 50 µM. The inhibition [13] was 6.2%, the inhibition at 50 µM [14] was -6.1% and the inhibition [15] was 6.9%. The inhibition [16] was -6.5%.
